ChEMBL document CHEMBL4699542, “Design and synthesis of novel methoxypyridine-derived gamma-secretase modulators” (Bioorg Med Chem, 2020)
≈ marks a conversion by molar mass, not a printed value.

Columns and labels:
[1] = Ratio of drug concentration in CD-1 mouse brain to plasma at 0.4 mg/kg, iv measured after 1 hr; assay type: ADME, organism-based
[2] = Metabolic stability in rat liver microsomes assessed as parent compound remaining at 1 uM incubated for 30 mins; assay type: ADME, Microsome; details: 0.5 h
Outline: (§1)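 Test compound at 1 μM incubated 30 min with human, rat or mouse liver microsomes (1 mg/mL); parent remaining expressed as %.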

[3] = AUClast in CD-1 mouse at 5 mg/kg, po administered as single dose measured up to 24 hrs; assay type: ADME, organism-based; design: route oral, dose 5 mg/kg, time <=24; details: in vivo
Outline: (§2)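 Male CD-1 mice, 6–8 weeks old, single dose by tail vein (1 mg/kg, 3% NMP/45% PEG300/12% ethanol/40% water) or oral gavage (5 mg/kg, 5% NMP/95% PEG300). Retro-orbital plasma sampled 0.083 (iv only) to 24 h, n=3/timepoint, and analysed by HPLC/MS/MS. Non-compartmental analysis. Half-life taken from the terminal phase using ≥3 non-zero points after Tmax.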

[4] = Half life in CD-1 mouse at 1 mg/kg, iv administered as single dose measured up to 24 hrs; assay type: ADME, organism-based; details: mouse, in vivo, 1 mg/kg, 24 h; outline: as §2
[5] = Cmax in CD-1 mouse at 1 mg/kg, iv administered as single dose measured up to 24 hrs; assay type: ADME, organism-based; design: route intravenous, dose 1 mg/kg, time <=24; details: in vivo; outline: as §2
Cytochrome P450 3A4 = Cytochrome P450 3A4 (Homo sapiens, UniProt P08684); assay: Inhibition of recombinant CYP3A4 (unknown origin) by fluorescence-based assay; assay type: ADME
Chain of Cytochrome P450 3A4 (P08684 whole entry): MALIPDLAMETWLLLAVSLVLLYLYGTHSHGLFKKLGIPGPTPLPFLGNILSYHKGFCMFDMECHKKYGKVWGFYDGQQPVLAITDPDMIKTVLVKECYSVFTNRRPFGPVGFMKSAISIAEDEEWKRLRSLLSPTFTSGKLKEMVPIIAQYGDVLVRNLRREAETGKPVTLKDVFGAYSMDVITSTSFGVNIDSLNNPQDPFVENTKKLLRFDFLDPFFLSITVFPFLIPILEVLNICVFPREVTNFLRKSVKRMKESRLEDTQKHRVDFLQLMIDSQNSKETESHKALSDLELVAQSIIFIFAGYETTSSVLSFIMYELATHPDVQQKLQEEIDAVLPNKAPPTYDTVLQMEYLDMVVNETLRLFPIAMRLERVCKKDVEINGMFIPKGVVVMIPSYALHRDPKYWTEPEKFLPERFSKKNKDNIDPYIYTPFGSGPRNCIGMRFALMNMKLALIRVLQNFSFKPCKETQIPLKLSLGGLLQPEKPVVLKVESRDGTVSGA

[6] = Volume of distribution at steady state in CD-1 mouse at 1 mg/kg, iv administered as single dose measured up to 24 hrs; assay type: ADME, organism-based; details: in vivo
Outline: (§3)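 Male CD-1 mice, 6–8 weeks old, single tail-vein dose in 3% NMP/45% PEG300/12% ethanol/40% sterile water. Retro-orbital plasma (K3EDTA) taken at 0.083, 0.25, 0.5, 1, 2, 4, 8 and 24 h, n=3/timepoint, analysed by HPLC/MS/MS. Non-compartmental analysis (Model 201, uniform weighting); Tmax read directly from the data.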

[7] = target: Voltage-gated inwardly rectifying potassium channel KCNH2 (Homo sapiens, UniProt Q12809); assay: Inhibition of human ERG expressed in HEK293 cells by patch clamp assay; assay type: cell-based
Chain of Voltage-gated inwardly rectifying potassium channel KCNH2 (Q12809 whole entry): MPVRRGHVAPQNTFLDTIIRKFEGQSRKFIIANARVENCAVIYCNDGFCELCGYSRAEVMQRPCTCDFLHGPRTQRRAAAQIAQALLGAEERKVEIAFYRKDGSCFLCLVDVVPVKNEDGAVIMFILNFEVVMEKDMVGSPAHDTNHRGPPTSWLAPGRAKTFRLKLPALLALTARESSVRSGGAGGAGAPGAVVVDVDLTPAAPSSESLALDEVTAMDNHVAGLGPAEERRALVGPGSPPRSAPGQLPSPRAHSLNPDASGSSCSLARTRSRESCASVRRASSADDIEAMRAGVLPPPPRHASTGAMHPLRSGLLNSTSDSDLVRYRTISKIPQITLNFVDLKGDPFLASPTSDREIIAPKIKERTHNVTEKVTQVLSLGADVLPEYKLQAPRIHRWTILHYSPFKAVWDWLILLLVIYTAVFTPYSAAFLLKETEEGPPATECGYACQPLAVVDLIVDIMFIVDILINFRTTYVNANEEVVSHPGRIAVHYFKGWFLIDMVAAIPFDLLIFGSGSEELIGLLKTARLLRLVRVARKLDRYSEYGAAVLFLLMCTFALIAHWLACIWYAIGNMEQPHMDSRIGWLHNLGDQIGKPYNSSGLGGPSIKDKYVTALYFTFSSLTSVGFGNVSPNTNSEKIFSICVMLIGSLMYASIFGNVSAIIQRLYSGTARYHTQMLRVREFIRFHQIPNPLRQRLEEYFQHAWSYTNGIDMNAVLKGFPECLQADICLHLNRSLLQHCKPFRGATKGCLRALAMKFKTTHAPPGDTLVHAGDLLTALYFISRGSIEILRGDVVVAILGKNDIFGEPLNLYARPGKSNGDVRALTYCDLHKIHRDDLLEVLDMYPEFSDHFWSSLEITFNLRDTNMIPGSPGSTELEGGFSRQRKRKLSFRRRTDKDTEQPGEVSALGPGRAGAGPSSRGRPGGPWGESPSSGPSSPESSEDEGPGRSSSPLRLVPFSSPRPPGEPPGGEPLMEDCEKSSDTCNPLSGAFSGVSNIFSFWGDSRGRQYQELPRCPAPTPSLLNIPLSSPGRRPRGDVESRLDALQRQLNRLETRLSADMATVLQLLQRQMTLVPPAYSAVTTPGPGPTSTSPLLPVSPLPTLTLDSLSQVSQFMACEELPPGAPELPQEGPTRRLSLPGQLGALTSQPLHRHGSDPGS

[8] = Tmax in CD-1 mouse at 5 mg/kg, po administered as single dose measured up to 24 hrs; assay type: ADME, organism-based; details: in vivo
Outline: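 Male CD-1 mice, 6–8 weeks old, single oral gavage dose in 5% NMP/95% PEG300. Plasma (K3EDTA, retro-orbital, under isoflurane) taken at 0.25, 0.5, 1, 2, 4, 8 and 24 h, n=3/timepoint, analysed by HPLC/MS/MS. Non-compartmental extravascular analysis (Model 200); Tmax taken directly from the data.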

[9] = Kinetic aqueous solubility of the compound in pH 7.4 PBS buffer by UV/Visible absorbance analysis; assay type: physicochemical; details: read-out: Kinetic_solubility
Outline: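 Kinetic solubility determined in PBS at pH 7.4 by UV/Vis absorbance, reported in μM.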

Cytochrome P450 2D6 = Cytochrome P450 2D6 (Homo sapiens, UniProt P10635); assay: Inhibition of recombinant CYP2D6 (unknown origin) by fluorescence-based assay; assay type: ADME
Chain of Cytochrome P450 2D6 (P10635 whole entry, canonical isoform): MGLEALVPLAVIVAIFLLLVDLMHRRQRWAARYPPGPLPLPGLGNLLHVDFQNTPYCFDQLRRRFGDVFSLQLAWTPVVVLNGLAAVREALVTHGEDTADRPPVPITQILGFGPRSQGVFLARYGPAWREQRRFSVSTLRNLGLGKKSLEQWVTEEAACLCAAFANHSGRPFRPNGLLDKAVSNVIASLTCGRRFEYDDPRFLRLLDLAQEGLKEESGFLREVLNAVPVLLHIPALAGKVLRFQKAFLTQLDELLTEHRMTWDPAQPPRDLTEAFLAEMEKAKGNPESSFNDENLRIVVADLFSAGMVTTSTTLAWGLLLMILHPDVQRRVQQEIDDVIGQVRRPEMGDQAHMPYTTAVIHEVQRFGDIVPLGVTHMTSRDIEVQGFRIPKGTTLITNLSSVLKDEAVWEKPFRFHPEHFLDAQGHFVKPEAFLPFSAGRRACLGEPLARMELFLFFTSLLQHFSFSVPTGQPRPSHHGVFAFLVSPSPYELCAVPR
Outline: (§4)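 Recombinant CYP isoforms (five tested) screened for inhibition in fluorescence-based assays; IC50 in μM.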

[10] = AUC infinity in CD-1 mouse at 1 mg/kg, iv administered as single dose measured up to 24 hrs; assay type: ADME, organism-based; design: route intravenous, dose 1 mg/kg, time <=24; details: in vivo; outline: as §2
[11] = Apparent permeability from apical to basolateral membrane in MDCK-MDR1 cells; assay type: ADME, cell-based, Canis lupus familiaris; details: dog
Outline: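 Apical-to-basolateral apparent permeability (×10⁻⁶ cm/s) measured across MDR1-MDCK cell monolayers.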

[12] = Oral bioavailability in CD-1 mouse at 5 mg/kg administered as single dose measured up to 24 hrs; assay type: ADME, organism-based; details: in vivo
Outline: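 CD-1 mouse PK after single iv (1 mg/kg) and oral gavage (5 mg/kg) dosing, with plasma sampled to 24 h (n=3/timepoint) and measured by HPLC/MS/MS. F(%) = (AUC0-inf po × Dose iv)/(AUC0-inf iv × Dose po) × 100.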

[13] = Ratio of drug concentration in CD-1 mouse brain to plasma at 5 mg/kg, po measured after 1 hr; assay type: ADME, organism-based
Outline: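 Male CD-1 mice dosed once iv (1 mg/kg) or by oral gavage (5 mg/kg). Brain and plasma collected 1 h post dose (n=3/timepoint). Drug levels by HPLC/MS/MS; brain/plasma ratio calculated from these levels.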

Cytochrome P450 1A2 = target: T1, Cytochrome P450 1A2 (Homo sapiens, UniProt P05177); assay: Inhibition of recombinant CYP1A2 (unknown origin) by fluorescence-based assay; assay type: ADME; outline: as §4
T1 sequence (P05177 whole entry): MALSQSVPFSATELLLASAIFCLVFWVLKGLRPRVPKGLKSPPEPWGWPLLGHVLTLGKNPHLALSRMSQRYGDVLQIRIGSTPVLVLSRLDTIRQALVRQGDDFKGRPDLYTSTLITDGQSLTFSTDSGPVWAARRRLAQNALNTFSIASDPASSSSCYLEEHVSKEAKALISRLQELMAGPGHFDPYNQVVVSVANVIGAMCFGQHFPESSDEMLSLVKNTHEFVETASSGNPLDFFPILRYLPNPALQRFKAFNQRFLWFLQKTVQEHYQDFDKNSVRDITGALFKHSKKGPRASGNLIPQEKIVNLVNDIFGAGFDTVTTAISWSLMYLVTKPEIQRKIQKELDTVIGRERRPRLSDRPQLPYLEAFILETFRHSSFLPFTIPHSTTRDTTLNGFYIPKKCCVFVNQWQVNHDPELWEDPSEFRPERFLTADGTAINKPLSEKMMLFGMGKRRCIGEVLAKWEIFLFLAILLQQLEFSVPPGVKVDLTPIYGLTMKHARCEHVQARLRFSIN

[14] = AUClast in CD-1 mouse at 1 mg/kg, iv administered as single dose measured up to 24 hrs; assay type: ADME, organism-based; design: route intravenous, dose 1 mg/kg, time <=24; details: in vivo; outline: as §2
Gamma-secretase [15] = assay: Modulation of gamma secretase in human SH-SY5Y cells overexpressing wild type APP751 assessed as inhibition of amyloid beta (35 to 42 residues) formation incubated for overnight by ELISA; assay type: cell-based
Outline: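 SHSY5Y-APP751 cells plated at 75K/well and incubated overnight at 37 °C, then treated 24 h over 10 concentrations ([…]–10 μM, 1:3.16 steps, in duplicate). Medium Aβ42 measured by sandwich ELISA (Aβ35–42 capture, AP-conjugated Aβ1–12 detection, CDP-Star luminescence) against an Aβ42 standard curve.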

[16] = Metabolic stability in mouse liver microsomes assessed as parent compound remaining at 1 uM incubated for 30 mins; assay type: ADME, Microsome; details: 0.5 h; outline: as §1
[17] = Efflux ratio of apparent permeability from basolateral to apical membrane over apical to basolateral membrane in MDCK-MDR1 cells; assay type: ADME, cell-based, Canis lupus familiaris; details: dog
Outline: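 Calculated as B-A/A-B apparent permeability ratio across MDR1-MDCK cell monolayers; A-B permeability expressed as ×10⁻⁶ cm/s.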

[18] = Metabolic stability in human liver microsomes assessed as parent compound remaining at 1 uM incubated for 30 mins; assay type: ADME, Microsome; details: microsomes, 0.5 h, 1 µM; outline: as §1
[19] = Cmax in CD-1 mouse at 5 mg/kg, po administered as single dose measured up to 24 hrs; assay type: ADME, organism-based; design: route oral, dose 5 mg/kg, time <=24; details: in vivo; outline: as §2
Cytochrome P450 2C9 = Cytochrome P450 2C9 (Homo sapiens, UniProt P11712); assay: Inhibition of recombinant CYP2C9 (unknown origin) by fluorescence-based assay; assay type: ADME; outline: as §4
Chain of Cytochrome P450 2C9 (P11712 whole entry): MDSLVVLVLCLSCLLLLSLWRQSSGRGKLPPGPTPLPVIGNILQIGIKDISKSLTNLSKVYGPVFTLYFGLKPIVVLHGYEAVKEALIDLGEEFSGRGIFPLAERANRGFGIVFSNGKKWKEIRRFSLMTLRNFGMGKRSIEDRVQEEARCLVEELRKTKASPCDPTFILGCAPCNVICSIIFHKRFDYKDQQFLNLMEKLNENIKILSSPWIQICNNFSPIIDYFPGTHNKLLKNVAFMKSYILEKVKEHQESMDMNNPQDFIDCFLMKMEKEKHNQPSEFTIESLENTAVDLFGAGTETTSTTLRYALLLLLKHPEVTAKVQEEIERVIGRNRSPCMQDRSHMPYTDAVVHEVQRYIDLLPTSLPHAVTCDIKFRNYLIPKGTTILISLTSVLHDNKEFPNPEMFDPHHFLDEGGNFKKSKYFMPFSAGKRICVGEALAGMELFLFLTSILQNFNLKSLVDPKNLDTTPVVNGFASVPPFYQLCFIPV

[20] = Tmax in CD-1 mouse at 1 mg/kg, iv administered as single dose measured up to 24 hrs; assay type: ADME, organism-based; details: in vivo; outline: as §3
Cytochrome P450 2C19 = Cytochrome P450 2C19 (Homo sapiens, UniProt P33261); assay: Inhibition of recombinant CYP2C19 (unknown origin) by fluorescence-based assay; assay type: ADME; outline: as §4
Chain of Cytochrome P450 2C19 (P33261 whole entry): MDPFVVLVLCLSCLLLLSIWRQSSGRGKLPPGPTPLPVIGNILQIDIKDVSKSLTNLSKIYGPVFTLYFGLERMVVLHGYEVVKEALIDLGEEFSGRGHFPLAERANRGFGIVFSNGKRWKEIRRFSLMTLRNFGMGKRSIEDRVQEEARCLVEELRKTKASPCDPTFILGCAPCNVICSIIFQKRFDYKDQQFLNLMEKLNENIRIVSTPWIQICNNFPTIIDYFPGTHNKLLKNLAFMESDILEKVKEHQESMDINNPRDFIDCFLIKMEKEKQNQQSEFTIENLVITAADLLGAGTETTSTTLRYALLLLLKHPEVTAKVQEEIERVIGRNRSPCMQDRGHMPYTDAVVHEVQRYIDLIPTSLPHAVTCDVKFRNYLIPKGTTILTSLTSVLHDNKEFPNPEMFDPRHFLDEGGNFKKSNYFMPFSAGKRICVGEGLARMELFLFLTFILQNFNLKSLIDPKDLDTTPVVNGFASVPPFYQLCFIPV

[21] = Half life in CD-1 mouse at 5 mg/kg, po administered as single dose measured up to 24 hrs; assay type: ADME, organism-based; details: in vivo; outline: as §2
Gamma-secretase [22] = assay: Inhibition of gamma secretase in human H4 cells overexpressing APP751 transfected with Myc-tagged Notch assessed as accumulation of Notch substrate at 100 to 300 nM incubated for 24 hrs by Western blot analysis; assay type: cell-based; details: h4, 24 h, 0.3 µM, dose 100-300 nM
Outline: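 H4 neuroglioma cells stably overexpressing human APP751 were transfected with Myc-tagged NΔE Notch, then treated 24 h with 1 or 10 μM modulator, 100 or 300 nM DAPT, or vehicle. Cells harvested 48 h post-transfection. Western blot with anti-Myc detected NΔE and NICD; β-actin served as loading control.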

[23] = AUC infinity in CD-1 mouse at 5 mg/kg, po administered as single dose measured up to 24 hrs; assay type: ADME, organism-based; design: route oral, dose 5 mg/kg, time <=24; details: in vivo; outline: as §2

| Compound | BPR [1] | Stabilty [2] [%] | AUClast [3] [ng·h/mL] | t1/2 [4] [h] | Cmax [5] [ng/mL] | IC50 (Cytochrome P450 3A4) [µM] | Vdss [6] [L/kg] | IC50 [7] [µM] | Tmax [8] [h] | solubility kinetic [9] [µM] | IC50 (Cytochrome P450 2D6) [µM] | Papp [11] | F [12] [%] | BPR [13] | IC50 (Cytochrome P450 1A2) [µM] | IC50 (Gamma-secretase [15]) [µM] | Stabilty [16] [%] | Stabilty [18] [%] | IC50 (Cytochrome P450 2C9) [µM] | IC50 (Cytochrome P450 2C19) [µM] | other results |
| --- | --- | --- | --- | --- | --- | --- | --- | --- | --- | --- | --- | --- | --- | --- | --- | --- | --- | --- | --- | --- | --- |
| CCn1nc(C2(C)CC2)cc1Nc1nc(-c2ccc(-n3cnc(C)c3)c(OC)n2)cs1 | 0.62 | 73 | 3976 | 3.84 | 384 | 4.1 | 3.609 | 12.3 | 2 | 6.7 (≈ 2.92 µg/mL) | > 100 | 18.5 10^-6 cm/s | 63.8 | 0.57 | > 100 | 0.032 | 81 | 67 | > 100 | > 100 | AUC [10]: 1378 ng·h/mL; AUClast [14]: 1247 ng·h/mL; Ratio [17]: 1.3; Cmax [19]: 592 ng/mL; Tmax [20]: 4.98 min |
| COc1nc(-c2csc(Nc3c4c(nn3C)CCC4)n2)ccc1-n1cnc(C)c1 | 0.21 | 71 | 2700 | 1.9 | 478 | 4.5 | 3.18 | 0.92 | 1 | 44 (≈ 17.9 µg/mL) | > 100 | 22.3 10^-6 cm/s | 74.6 | 0.22 | > 100 | 0.08 | 75 | 76 | > 100 | 37 | t1/2 [21]: 1.6 h; AUClast [14]: 723 ng·h/mL; Ratio [17]: 1.9; Cmax [19]: 580 ng/mL; Tmax [20]: 4.98 min |
| C[C@H](NC(=O)Cc1cc(F)cc(F)c1)C(=O)N[C@H](C(=O)OC(C)(C)C)c1ccccc1 | – | – | – | – | – | – | – | – | – | – | – | – | – | – | – | – | – | – | – | – | inhibition (INH) (Gamma-secretase [22]): Active |
| COc1nc(-c2csc(Nc3c4c(nn3C(C)(C)C)CCCC4)n2)ccc1-n1cnc(C)c1 | – | 63 | – | – | – | 5.3 | – | 7.18 | – | 34 (≈ 15.8 µg/mL) | > 100 | 14.8 10^-6 cm/s | – | – | 9.1 | 0.071 | 23 | 19 | 47 | 12 | Ratio [17]: 0.9 |
| CCn1nc(C(F)(F)F)cc1Nc1nc(-c2ccc(-n3cnc(C)c3)c(OC)n2)cs1 | 0.73 | 96 | 1727 | 1.6 | 359 | 5.3 | 3.64 | – | 1 | 15 (≈ 6.74 µg/mL) | > 100 | 23.3 10^-6 cm/s | 76 | 0.62 | 9.1 | 0.058 | 71 | 84 | 47 | 12 | AUC [10]: 623 ng·h/mL; AUClast [14]: 605 ng·h/mL; AUC [23]: 2369 ng·h/mL; Cmax [19]: 470 ng/mL; Tmax [20]: 4.98 min |
